{"source": "ChEMBL document CHEMBL2057150", "about": "“The synthesis and SAR of calcitonin gene-related peptide (CGRP) receptor antagonists derived from tyrosine surrogates. Part 1” (Bioorg Med Chem Lett, 2012)", "key": {"[1]": {"target": "Calcitonin gene-related peptide type 1 receptor (Homo sapiens, UniProt O60894+Q16602)", "sequence (Q16602 whole entry, one chain of several)": "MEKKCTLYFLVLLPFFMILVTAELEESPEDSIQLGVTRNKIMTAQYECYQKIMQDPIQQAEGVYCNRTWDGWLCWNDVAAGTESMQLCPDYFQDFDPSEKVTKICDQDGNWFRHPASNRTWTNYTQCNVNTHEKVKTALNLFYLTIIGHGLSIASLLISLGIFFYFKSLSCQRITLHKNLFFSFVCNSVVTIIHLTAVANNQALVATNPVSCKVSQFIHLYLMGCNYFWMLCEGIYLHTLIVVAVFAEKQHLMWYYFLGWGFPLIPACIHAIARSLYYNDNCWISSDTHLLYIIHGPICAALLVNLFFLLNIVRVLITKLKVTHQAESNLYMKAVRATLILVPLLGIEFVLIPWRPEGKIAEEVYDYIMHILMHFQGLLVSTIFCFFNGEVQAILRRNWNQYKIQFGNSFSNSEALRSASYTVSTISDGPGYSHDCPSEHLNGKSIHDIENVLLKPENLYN", "assay": "Displacement of [125I]CGRP from CGRP receptor in human SK-N-MC cell membrane after 2 hrs", "assay_type": "cell membranes"}, "Cytochrome P450 3A4 [2]": {"target": "T1, Cytochrome P450 3A4 (Homo sapiens, UniProt P08684)", "T1 sequence (P08684 whole entry)": "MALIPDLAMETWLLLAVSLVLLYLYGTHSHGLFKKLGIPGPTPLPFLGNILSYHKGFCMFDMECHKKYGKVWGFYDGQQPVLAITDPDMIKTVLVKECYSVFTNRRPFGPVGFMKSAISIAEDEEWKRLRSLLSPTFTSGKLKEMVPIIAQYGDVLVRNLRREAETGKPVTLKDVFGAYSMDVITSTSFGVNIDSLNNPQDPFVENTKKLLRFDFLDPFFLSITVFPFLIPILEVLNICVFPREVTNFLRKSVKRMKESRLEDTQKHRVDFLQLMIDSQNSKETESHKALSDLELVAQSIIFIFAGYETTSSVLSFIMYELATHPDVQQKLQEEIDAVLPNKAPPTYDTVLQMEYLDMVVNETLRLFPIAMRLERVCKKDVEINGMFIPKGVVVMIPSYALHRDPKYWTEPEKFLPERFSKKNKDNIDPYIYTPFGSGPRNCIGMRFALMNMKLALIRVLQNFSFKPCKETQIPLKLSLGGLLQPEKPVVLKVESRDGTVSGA", "assay": "Inhibition of human recombinant CYP3A4 expressed in baculo-virus infected insect microsomes using benzyloxyresorufin as substrate after 45 mins by fluorescence detection assay", "assay_type": "ADME, Microsome"}, "Cytochrome P450 3A4 [3]": {"target": "T1, Cytochrome P450 3A4", "assay": "Inhibition of human recombinant CYP3A4 expressed in baculo-virus infected insect microsomes using 7-benzyloxy-4-trifluoromethylcoumarin as substrate after 20 mins by fluorescence detection assay", "assay_type": "ADME, Microsome"}, "[4]": {"assay": "Cardiovascular toxicity in human coronary arteries assessed as induction of vasoconstriction after 30 mins", "parameters": "species or system Coronary artery", "conditions": "for Activity: 0.5 h; for EC50 at 30 min: human coronary arteries", "how_it_was_run": "(§1)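 Ex vivo human arteries in tissue baths; test agent applied up to 10 µM and contraction recorded. Serotonin (10 µM) added to each bath at session end as the reference for maximal vessel contractility; contraction expressed as percent of serotonin maximum.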"}, "[5]": {"assay": "Cardiovascular toxicity in human coronary arteries assessed as induction of vasoconstriction after 30 mins relative to serotonin", "parameters": "species or system Coronary artery", "how_it_was_run": "as §1"}, "Callithrix jacchus [6]": {"system": "Callithrix jacchus", "assay": "Antimigraine activity in marmosets assessed as inhibition of CGRP-induced increase in facial blood flow at 1 mg/kg, sc administered 30 mins post CGRP-challenge measured up to 105 mins by laser doppler flowmetry", "assay_type": "functional, organism-based", "parameters": "dose 1 mg/kg", "how_it_was_run": "(§2)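 Anesthetized marmosets; facial blood flow raised by iv hαCGRP (10 µg/kg) at 45 min intervals (-30, 15, 60, 105 min). Antagonist given sc at 0 min (dose range 0.3–1 mg/kg). CGRP-induced changes in facial blood flow read by laser Doppler flowmetry.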"}, "[7]": {"assay": "Cardiovascular toxicity in human coronary arteries assessed as induction of vasoconstriction up to 10 uM after 30 mins", "parameters": "species or system Coronary artery", "conditions": "0.5 h", "how_it_was_run": "as §1"}, "Callithrix jacchus [8]": {"system": "Callithrix jacchus", "assay": "Antimigraine activity in sc dosed marmosets assessed as inhibition of CGRP-induced increase in facial blood flow administered 30 mins post CGRP-challenge measured up to 105 mins by laser doppler flowmetry", "assay_type": "functional, organism-based", "how_it_was_run": "as §2"}}, "note": "Active and inactive are the calls of the source. The rule behind the calls is not given here.", "data": [{"smiles": "O=C(N[C@H](Cc1cccc2ccccc12)C(=O)N1CCC(N2CCCCC2)CC1)N1CCC(n2c(=O)[nH]c3ccccc32)CC1", "values": [{"measurement": "Ki", "setting": "[1]", "value": 7.2, "unit": "nM"}, {"measurement": "IC50", "setting": "Cytochrome P450 3A4 [2]", "value": 30, "unit": "nM"}]}, {"smiles": "O=C(N[C@H](Cc1ccc2[nH]c(=O)oc2c1)C(=O)N1CCC(N2CCCCC2)CC1)N1CCC(N2Cc3ccccc3NC2=O)CC1", "values": [{"measurement": "Ki", "setting": "[1]", "value": 0.27, "unit": "nM"}, {"measurement": "IC50", "setting": "Cytochrome P450 3A4 [2]", "value": 30000, "unit": "nM"}]}, {"smiles": "O=C(O)CC[C@@H](NC(=O)N1CCC(n2c(=O)[nH]c3ccccc32)CC1)C(=O)N1CCC(N2CCCCC2)CC1", "values": [{"measurement": "Ki", "setting": "[1]", "value": "> 1000", "unit": "nM"}]}, {"smiles": "O=C(N[C@H](Cc1csc2ccccc12)C(=O)N1CCC(N2CCCCC2)CC1)N1CCC(n2c(=O)[nH]c3ccccc32)CC1", "values": [{"measurement": "Ki", "setting": "[1]", "value": 0.55, "unit": "nM"}, {"measurement": "IC50", "setting": "Cytochrome P450 3A4 [2]", "value": 84, "unit": "nM"}, {"measurement": "IC50", "setting": "Cytochrome P450 3A4 [3]", "value": 870, "unit": "nM"}]}, {"smiles": "CNS(=O)(=O)Cc1ccc2[nH]cc(CCN(C)C)c2c1", "values": [{"measurement": "Activity", "setting": "[4]", "value": "Dose-dependent effect"}, {"measurement": "EC50 at 30 min", "setting": "[4]", "value": 120, "unit": "nM"}, {"measurement": "Emax at 0.5 h", "setting": "[5]", "value": 48, "unit": "%"}]}, {"smiles": "O=C(N[C@@H](Cc1cc(Br)c(O)c(Br)c1)C(=O)N1CCC(N2CCCCC2)CC1)N1CCC(n2c(=O)[nH]c3ccccc32)CC1", "values": [{"measurement": "Ki", "setting": "[1]", "value": "> 1000", "unit": "nM"}]}, {"smiles": "O=C(N[C@H](CCc1ccccc1)C(=O)N1CCC(N2CCCCC2)CC1)N1CCC(n2c(=O)[nH]c3ccccc32)CC1", "values": [{"measurement": "Ki", "setting": "[1]", "value": "> 1000", "unit": "nM"}]}, {"smiles": "CC(C)C[C@@H](NC(=O)N1CCC(n2c(=O)[nH]c3ccccc32)CC1)C(=O)N1CCC(N2CCCCC2)CC1", "values": [{"measurement": "Ki", "setting": "[1]", "value": 2400, "unit": "nM"}, {"measurement": "IC50", "setting": "Cytochrome P450 3A4 [2]", "value": 16000, "unit": "nM"}]}, {"smiles": "Nc1ccc(C[C@@H](NC(=O)N2CCC(n3c(=O)[nH]c4ccccc43)CC2)C(=O)N2CCC(N3CCCCC3)CC2)cc1", "values": [{"measurement": "Ki", "setting": "[1]", "value": 750, "unit": "nM"}]}, {"smiles": "O=C(N[C@H](Cc1ccc2nn[nH]c2c1)C(=O)N1CCC(N2CCCCC2)CC1)N1CCC(N2Cc3ccccc3NC2=O)CC1", "values": [{"measurement": "Ki", "setting": "[1]", "value": 0.55, "unit": "nM"}, {"measurement": "IC50", "setting": "Cytochrome P450 3A4 [2]", "value": 23000, "unit": "nM"}]}, {"smiles": "O=C(N[C@H](CCc1ccc(O)cc1)C(=O)N1CCC(N2CCCCC2)CC1)N1CCC(n2c(=O)[nH]c3ccccc32)CC1", "values": [{"measurement": "Ki", "setting": "[1]", "value": 2100, "unit": "nM"}]}, {"smiles": "O=C(N[C@H](Cc1ccc(O)cc1)C(=O)N1CCC(N2CCCCC2)CC1)N1CCC(n2c(=O)[nH]c3ccccc32)CC1", "values": [{"measurement": "Ki", "setting": "[1]", "value": 2.5, "unit": "nM"}, {"measurement": "IC50", "setting": "Cytochrome P450 3A4 [2]", "value": "> 40000", "unit": "nM"}]}, {"smiles": "O=C1Cc2cc(C[C@@H](NC(=O)N3CCC(N4Cc5ccccc5NC4=O)CC3)C(=O)N3CCC(N4CCCCC4)CC3)ccc2N1", "values": [{"measurement": "Ki", "setting": "[1]", "value": 0.65, "unit": "nM"}, {"measurement": "IC50", "setting": "Cytochrome P450 3A4 [2]", "value": 11000, "unit": "nM"}]}, {"smiles": "O=C(N[C@H](Cc1ccc2ccccc2c1)C(=O)N1CCC(N2CCCCC2)CC1)N1CCC(n2c(=O)[nH]c3ccccc32)CC1", "values": [{"measurement": "Ki", "setting": "[1]", "value": 230, "unit": "nM"}, {"measurement": "IC50", "setting": "Cytochrome P450 3A4 [2]", "value": 30, "unit": "nM"}]}, {"smiles": "Cc1nc2cc(C[C@@H](NC(=O)N3CCC(N4Cc5ccccc5NC4=O)CC3)C(=O)N3CCC(N4CCCCC4)CC3)ccc2[nH]1", "values": [{"measurement": "Ki", "setting": "[1]", "value": 28, "unit": "nM"}]}, {"smiles": "O=C(N[C@@H](Cc1ccc2[nH]ncc2c1)C(=O)N1CCC(N2CCCCC2)CC1)N1CCC(N2Cc3ccccc3NC2=O)CC1", "values": [{"measurement": "IC50", "setting": "Cytochrome P450 3A4 [2]", "value": 7300, "unit": "nM"}, {"measurement": "inhibition", "setting": "Callithrix jacchus [6]", "value": "inactive"}]}, {"smiles": "O=C(N[C@@H](C(=O)N1CCC(N2CCCCC2)CC1)c1ccccc1)N1CCC(n2c(=O)[nH]c3ccccc32)CC1", "values": [{"measurement": "Ki", "setting": "[1]", "value": "> 1000", "unit": "nM"}]}, {"smiles": "COc1ccc(C[C@@H](NC(=O)N2CCC(n3c(=O)[nH]c4ccccc43)CC2)C(=O)N2CCC(N3CCCCC3)CC2)cc1", "values": [{"measurement": "Ki", "setting": "[1]", "value": 1400, "unit": "nM"}]}, {"smiles": "Cn1cc(C[C@@H](NC(=O)N2CCC(n3c(=O)[nH]c4ccccc43)CC2)C(=O)N2CCC(N3CCCCC3)CC2)c2ccccc21", "values": [{"measurement": "Ki", "setting": "[1]", "value": 16, "unit": "nM"}, {"measurement": "IC50", "setting": "Cytochrome P450 3A4 [2]", "value": 100, "unit": "nM"}]}, {"smiles": "O=C(N[C@H](Cc1cc(Br)c(O)c(Br)c1)C(=O)N1CCC(N2CCCCC2)CC1)N1CCC(n2c(=O)[nH]c3ccccc32)CC1", "values": [{"measurement": "Ki", "setting": "[1]", "value": 0.65, "unit": "nM"}, {"measurement": "IC50", "setting": "Cytochrome P450 3A4 [2]", "value": 2400, "unit": "nM"}]}, {"smiles": "CN(C)CCc1c[nH]c2ccc(C[C@H]3COC(=O)N3)cc12", "note": "[ZOLMITRIPTAN]", "values": [{"measurement": "Activity", "setting": "[4]", "value": "Dose-dependent effect"}, {"measurement": "EC50 at 30 min", "setting": "[4]", "value": 40, "unit": "nM"}, {"measurement": "Emax at 0.5 h", "setting": "[5]", "value": 39, "unit": "%"}]}, {"smiles": "O=C(N[C@H](Cc1ccccc1)C(=O)N1CCC(N2CCCCC2)CC1)N1CCC(n2c(=O)[nH]c3ccccc32)CC1", "values": [{"measurement": "Ki", "setting": "[1]", "value": 300, "unit": "nM"}]}, {"smiles": "O=C(NC(Cc1ccc2[nH]ccc2c1)C(=O)N1CCC(N2CCCCC2)CC1)N1CCC(n2c(=O)[nH]c3ccccc32)CC1", "note": "(racemic)", "values": [{"measurement": "Ki", "setting": "[1]", "value": 32, "unit": "nM"}, {"measurement": "IC50", "setting": "Cytochrome P450 3A4 [2]", "value": 2500, "unit": "nM"}]}, {"smiles": "O=C(N[C@H](Cc1ccc2[nH]ncc2c1)C(=O)N1CCC(N2CCCCC2)CC1)N1CCC(N2Cc3ccccc3NC2=O)CC1", "values": [{"measurement": "Activity", "setting": "[7]", "value": "Non-toxic"}, {"measurement": "inhibition", "setting": "Callithrix jacchus [8]", "value": "Dose-dependent effect"}]}, {"smiles": "NC(=O)CC[C@@H](NC(=O)N1CCC(n2c(=O)[nH]c3ccccc32)CC1)C(=O)N1CCC(N2CCCCC2)CC1", "values": [{"measurement": "Ki", "setting": "[1]", "value": "> 1000", "unit": "nM"}]}, {"smiles": "O=C(N[C@H](Cc1ccc(-c2ccccc2)cc1)C(=O)N1CCC(N2CCCCC2)CC1)N1CCC(n2c(=O)[nH]c3ccccc32)CC1", "values": [{"measurement": "Ki", "setting": "[1]", "value": 250, "unit": "nM"}, {"measurement": "IC50", "setting": "Cytochrome P450 3A4 [2]", "value": 1300, "unit": "nM"}]}, {"smiles": "O=C(N[C@H](Cc1c[nH]c2ccccc12)C(=O)N1CCC(N2CCCCC2)CC1)N1CCC(n2c(=O)[nH]c3ccccc32)CC1", "values": [{"measurement": "Ki", "setting": "[1]", "value": 84, "unit": "nM"}, {"measurement": "IC50", "setting": "Cytochrome P450 3A4 [2]", "value": "> 40000", "unit": "nM"}]}, {"smiles": "CC(=O)Nc1ccc(C[C@@H](NC(=O)N2CCC(n3c(=O)[nH]c4ccccc43)CC2)C(=O)N2CCC(N3CCCCC3)CC2)cc1", "values": [{"measurement": "Ki", "setting": "[1]", "value": 1900, "unit": "nM"}]}, {"smiles": "O=C(NC(Cc1ccc2[nH]ncc2c1)C(=O)N1CCC(N2CCCCC2)CC1)N1CCC(n2c(=O)[nH]c3ccccc32)CC1", "note": "(racemic)", "values": [{"measurement": "Ki", "setting": "[1]", "value": 68, "unit": "nM"}, {"measurement": "IC50", "setting": "Cytochrome P450 3A4 [2]", "value": 17000, "unit": "nM"}, {"measurement": "Activity", "setting": "[7]", "value": "Non-toxic"}]}]}
